# Laboratory results taken from ChEMBL document CHEMBL2331119 (Bioorg Med Chem Lett, 2013).
# Activity calls are given as the source filed them. The calls are words filed in the database; no cut-off is given here.
# Experiments:
# [1] = target: Sodium-dependent dopamine transporter (Homo sapiens, UniProt Q01959); assay: Inhibition of [3H]dopamine uptake at human DAT expressed in COS7 cells after 3 mins by beta-counting; assay type: cell-based, COS-7
# [2] = target: Sodium-dependent noradrenaline transporter (Homo sapiens, UniProt P23975); assay: Inhibition of [3H]dopamine uptake at human NET expressed in COS7 cells after 5 mins by beta-counting; assay type: cell-based, COS-7
# Sodium-dependent noradrenaline transporter, sequence (P23975 whole entry): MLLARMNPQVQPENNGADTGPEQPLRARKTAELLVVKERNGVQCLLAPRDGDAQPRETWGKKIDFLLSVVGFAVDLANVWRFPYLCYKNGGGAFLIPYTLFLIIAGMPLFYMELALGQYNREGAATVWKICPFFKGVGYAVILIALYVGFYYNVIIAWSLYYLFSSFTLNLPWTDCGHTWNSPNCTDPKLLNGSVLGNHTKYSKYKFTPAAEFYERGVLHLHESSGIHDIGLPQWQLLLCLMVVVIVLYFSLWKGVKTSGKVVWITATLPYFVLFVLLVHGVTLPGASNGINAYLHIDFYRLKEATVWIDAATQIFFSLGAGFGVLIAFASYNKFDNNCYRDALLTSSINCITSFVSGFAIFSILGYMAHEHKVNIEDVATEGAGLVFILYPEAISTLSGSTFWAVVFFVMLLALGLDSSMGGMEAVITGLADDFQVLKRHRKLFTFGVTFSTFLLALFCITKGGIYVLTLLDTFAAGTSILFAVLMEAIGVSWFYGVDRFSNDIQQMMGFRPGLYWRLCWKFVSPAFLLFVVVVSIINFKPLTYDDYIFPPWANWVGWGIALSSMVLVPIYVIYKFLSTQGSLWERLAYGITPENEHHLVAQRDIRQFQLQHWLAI
# [3] = target: T1, Sodium-dependent serotonin transporter (Homo sapiens, UniProt P31645); assay type: cell-based, COS-7
# Target sequence in this assay (P31645 whole entry, the tested form may be a part): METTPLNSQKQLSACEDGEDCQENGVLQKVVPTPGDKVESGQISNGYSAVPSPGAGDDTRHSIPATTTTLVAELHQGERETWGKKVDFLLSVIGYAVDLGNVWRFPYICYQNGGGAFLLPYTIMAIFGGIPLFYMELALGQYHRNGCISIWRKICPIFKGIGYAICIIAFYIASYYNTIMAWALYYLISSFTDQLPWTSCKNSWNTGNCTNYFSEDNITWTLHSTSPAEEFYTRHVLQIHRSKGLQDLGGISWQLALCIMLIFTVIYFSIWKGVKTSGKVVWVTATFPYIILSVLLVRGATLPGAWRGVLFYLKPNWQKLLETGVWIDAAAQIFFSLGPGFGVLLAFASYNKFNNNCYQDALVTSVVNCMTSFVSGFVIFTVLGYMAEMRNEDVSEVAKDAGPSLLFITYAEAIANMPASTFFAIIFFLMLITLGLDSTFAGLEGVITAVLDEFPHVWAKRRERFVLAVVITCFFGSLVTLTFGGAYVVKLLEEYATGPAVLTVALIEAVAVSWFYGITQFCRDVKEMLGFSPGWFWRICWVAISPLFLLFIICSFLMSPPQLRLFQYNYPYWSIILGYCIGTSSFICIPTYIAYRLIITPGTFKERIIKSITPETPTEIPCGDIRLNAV
# [4] = target: T1, Sodium-dependent serotonin transporter; assay: Binding affinity to EGFP fused human SERT expressed in HEK293 cells after 1 hr by confocal microscopy in presence of S-citalopram; assay type: cell-based
# Summary of the method: (§1)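 Live HEK293 cells stably expressing EGFP-hSERT were incubated 1 h at 37°C with 20 nM rhodamine-labeled ligand. […] Confocal microscopy scored red-channel fluorescence at the cell surface against EGFP (green) distribution. Images are representative of more than 3 individual experiments.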
# Target sequence in this assay (P31645 whole entry, looked up, the tested form may be a part): as the sequence (P31645 whole entry, the tested form may be a part) above
# COS-7 [5] = assay: Ratio of Ki for human DAT expressed in COS7 cells to Ki for human SERT expressed in COS7 cells; assay type: cell-based
# [6] = target: T1, Sodium-dependent serotonin transporter; assay: Binding affinity to EGFP fused human SERT expressed in HEK293 cells after 1 hr by confocal microscopy in presence of 5-HT; assay type: cell-based; summary of the method: as §1
# Target sequence in this assay (P31645 whole entry, looked up, the tested form may be a part): as the sequence (P31645 whole entry, the tested form may be a part) above
# COS-7 [7] = assay: Ratio of Ki for human NET expressed in COS7 cells to Ki for human SERT expressed in COS7 cells; assay type: cell-based
# [8] = target: T1, Sodium-dependent serotonin transporter; assay: Binding affinity to EGFP fused human SERT expressed in HEK293 cells after 1 hr by confocal microscopy; assay type: cell-based; summary of the method: as §1
# Target sequence in this assay (P31645 whole entry, looked up, the tested form may be a part): as the sequence (P31645 whole entry, the tested form may be a part) above
# [9] = target: T1, Sodium-dependent serotonin transporter; assay: Binding affinity to EGFP fused human SERT expressed in HEK293 cells after 1 hr by confocal microscopy in presence of paroxetine; assay type: cell-based; summary of the method: as §1
# Target sequence in this assay (P31645 whole entry, looked up, the tested form may be a part): as the sequence (P31645 whole entry, the tested form may be a part) above
# Sodium-dependent dopamine transporter, sequence (Q01959 whole entry): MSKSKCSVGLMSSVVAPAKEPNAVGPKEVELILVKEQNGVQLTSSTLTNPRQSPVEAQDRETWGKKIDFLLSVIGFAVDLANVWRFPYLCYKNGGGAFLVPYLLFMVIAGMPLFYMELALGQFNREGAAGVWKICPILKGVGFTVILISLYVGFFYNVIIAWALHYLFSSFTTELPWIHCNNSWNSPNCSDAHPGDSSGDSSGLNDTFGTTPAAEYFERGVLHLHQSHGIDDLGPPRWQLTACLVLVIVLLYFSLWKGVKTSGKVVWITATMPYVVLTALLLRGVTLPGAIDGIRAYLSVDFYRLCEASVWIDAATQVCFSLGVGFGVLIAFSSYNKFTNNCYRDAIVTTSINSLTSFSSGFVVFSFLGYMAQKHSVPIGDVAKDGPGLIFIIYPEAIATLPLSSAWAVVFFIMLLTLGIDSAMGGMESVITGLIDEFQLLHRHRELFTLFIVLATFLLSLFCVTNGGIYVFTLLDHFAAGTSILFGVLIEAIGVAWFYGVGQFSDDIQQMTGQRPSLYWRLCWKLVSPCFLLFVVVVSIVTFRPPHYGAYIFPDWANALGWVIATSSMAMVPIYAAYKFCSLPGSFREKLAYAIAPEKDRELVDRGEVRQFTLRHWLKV
Compound,Ki [1],Ki [2],Ki [3],Activity [4],Ratio Ki (COS-7 [5]),Activity [6],Ratio Ki (COS-7 [7]),Activity [8],Activity [9]
CCN(CC)c1ccc2c(-c3ccc(S(=O)(=O)NCCCCCC(=O)NCCC(=O)Nc4cccc(-c5ccc6c(c5)COC6(CCCN(C)C)c5ccc(F)cc5)c4)cc3S(=O)(=O)[O-])c3ccc(=[N+](CC)CC)cc-3oc2c1 (stereo not drawn),10900 nM,11800 nM,225 nM,inactive,50,inactive,50,Active,inactive
CCN(CC)c1ccc2c(-c3ccc(S(=O)(=O)NCCCCCC(=O)NCCN4[C@@H]5CC[C@@H]4[C@@H](C(=O)OC)[C@@H](c4ccc(Cl)c(Cl)c4)C5)cc3S(=O)(=O)[O-])c3ccc(=[N+](CC)CC)cc-3oc2c1,62 nM,194 nM,392 nM,,,,,,
CN(C)CCCC1(c2ccc(F)cc2)OCc2cc(-c3cccc(N)c3)ccc21 (stereo not drawn),,,390 nM,,,,,,
